The test system of data set [1] is MDCK. The data set can be described thus: Inhibitory activity against Parainfluenza 1 (Sendai) virus (PIV) in MDCK cells. It is filed as functional. Particulars: Canis lupus familiaris, read-out: ED50 (the source's name). Put shortly:
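Confluent MDCK monolayers infected with Sendai virus (10 HAU/10⁵ cells) and allowed to adsorb for 1 h at 37 °C. Inoculum removed, cells washed three times with PBS, then given fresh medium with 2% FCS. Compounds added after adsorption at several dilutions and kept until the end. Supernatants harvested at different times after challenge and titrated as hemagglutinin units. ED₅₀ derived from these titres.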

The subject of data set [2] is NSO mouse myeloma cells (Mus musculus). The data set can be described thus: Cytotoxicity required to inhibit cell proliferation by 50% (tritiated thymidine incorporation in proliferating NSO mouse myeloma cells). Background: Incorporation of labelled thymidine or its analogues reports DNA synthesis.
Data set [3] can be described thus: Minimum toxic concentration required to cause a microscopically detectable alteration of normal cell morphology of MDCK cells. To be noted: Sendai virus, read-out: MTC.

29 compounds from ChEMBL document CHEMBL1134317, “Synthesis, biological evaluation, and pharmacophore generation of uracil, 4(3H)-pyrimidinone, and uridine derivatives as potent and selective inhibitors of parainfluenza 1 (Sendai) virus” (J Med Chem, 2001) can be followed below.

As usually defined, the CC50 is the concentration at which the toxic effect on the cells reaches its halfway point. Low values mean greater toxicity to the cells, high ones lower toxicity to the cells.

With `CCCCOc1nc(CC2(C)CCCO2)cc(=O)n1C` (stereo unspecified), in data set [1], the EC50 was found to be 186 µM. Besides, in data set [2], the CC50 is 1080 µM. The MCC in data set [3] was 373 µM.
On to `COc1nc(CC2(C)CCCO2)cc(=O)n1C` (stereo unspecified), for which the EC50 in data set [1] turned out to be 893 µM. The compound also gave a CC50 in data set [2] of 1620 µM. For the same compound, the MCC in data set [3] came to 893 µM.
Take `Cn1c(C[C@@H]2CCCO2)cc(=O)n(C)c1=O`: the EC50 in data set [1] is 338 µM. The compound also displayed a CC50 in data set [2] of 1220 µM. Also, the MCC in data set [3] turned out to be 446 µM.
Take `COc1nc(CC2(c3ccccc3)CCCO2)cc(=O)n1C` (stereo unspecified): the EC50 in data set [1] was determined as 166 µM. Further, the CC50 in data set [2] was 130 µM. The MCC in data set [3] worked out at 383 µM.
Take `C[C@H]1O[C@@]1(C)Cc1cc(=O)n(C)c(=O)n1C`: in data set [2], the midpoint of cytotoxicity, the CC50, lay at 89 µM. Moreover, the MCC in data set [3] was more than 2 µM.
`CCCOc1nc(CC2(c3ccccc3)CCCO2)cc(=O)n1C` (stereo unspecified): in data set [1], the EC50 came to 152 µM. In addition, the midpoint of cytotoxicity in data set [2], the CC50, lay at 170 µM. Moreover, the MCC in data set [3] was determined as 305 µM.
For `CCCOc1nc(CC2(C)CCCO2)cc(OC)n1` (stereo unspecified), in that order: 267 µM, 375 µM and more than 305 µM.
As for `Cn1c([C@H]2O[C@H]2c2ccccc2)cc(=O)n(C)c1=O` (racemic), in data set [1], the EC50 was determined as 0.38 µM. This compound yielded a CC50 in data set [2] of 7.7 µM. For the same compound, in data set [3], the MCC is more than 0.8 µM.
Turning to `Cn1c(C2OC2(C)c2ccccc2)cc(=O)n(C)c1=O` (stereo unspecified), the CC50 in data set [2] is 7.3 µM. Also, the MCC in data set [3] was more than 0.81 µM.
Take `CCCCOc1nc(CC2CCCO2)cc(=O)n1C` (stereo unspecified): in data set [1], the EC50 was 195 µM. The same compound came in with a CC50 in data set [2] of 579 µM. Further, the MCC in data set [3] is 376 µM.
Turning to `C[C@@H]1O[C@@]1(C)Cc1cc(=O)n(C)c(=O)n1C`, the CC50 in data set [2] came to 89 µM. For the same compound, the MCC in data set [3] is more than 2 µM.
For `Cn1c(CC23CCC[C@H]2O3)cc(=O)n(C)c1=O` (stereo partly specified), the CC50 in data set [2] is 8.4 µM. In addition, the MCC in data set [3] was more than 0.84 µM.
In data set [2], `CC1O[C@]1(C)Cc1cc(=O)n(C)c(OC2CCCCC2)n1` (mixture of isomers) yielded a CC50 of more than 342 µM. The MCC in data set [3] came out at 342 µM.
As for `COc1nc(CC2(c3ccccc3)CO2)cc(=O)n1C` (stereo unspecified), in data set [1], the EC50 came out at 0.37 µM. In data set [2], this compound showed a CC50 of more than 360 µM. In addition, the MCC in data set [3] is 735 µM.
For `Cn1c(OC2CCCCC2)nc(CC2(C)CCCO2)cc1=O` (stereo unspecified), in that order: 164 µM, 816 µM and 326 µM.
For `COc1nc(CC2CCCO2)cc(=O)n1C` (stereo unspecified), the EC50 in data set [1] was more than 446 µM. The compound also displayed a CC50 in data set [2] of 1220 µM. Besides, the MCC in data set [3] was found to be 446 µM.
In the case of `Cn1c(C[C@]2(c3ccccc3)CCCO2)cc(=O)n(C)c1=O`, the EC50 in data set [1] is 116 µM. The same compound gave a CC50 in data set [2] of 547 µM. In addition, the MCC in data set [3] is more than 333 µM.
On to `CCCOc1nc(CC2CCCO2)cc(=O)n1C` (stereo unspecified), for which, in data set [1], the EC50 was 300 µM. Besides, the CC50 in data set [2] came to 1020 µM. The MCC in data set [3] turned out to be 397 µM.
In data set [2], `Cn1c(CC2(C)CO2)cc(=O)n(C)c1=O` (stereo unspecified) showed a CC50 of 4 µM. For the same compound, the MCC in data set [3] was 0.48 µM.
For `Cn1c(CC2(C(C)(C)C)CO2)cc(=O)n(C)c1=O` (stereo unspecified), in that order: 7.9 µM and more than 0.79 µM.
Compound `CCCOc1nc(CC23CCCC[C@H]2O3)cc(=O)n1C` (stereo partly specified) registered a CC50 in data set [2] of more than 352 µM. Moreover, the MCC in data set [3] is more than 352 µM.
As for `Cn1c(CC23CCCC[C@@H]2O3)cc(=O)n(C)c1=O` (stereo partly specified), the EC50 in data set [1] was more than 2 µM. Moreover, in data set [2], the CC50 was 40 µM. Moreover, the MCC in data set [3] is more than 2 µM.
`Cn1c(OC2CCCCC2)nc(CC2(c3ccccc3)CO2)cc1=O` (stereo unspecified) had a CC50 in data set [2] of more than 294 µM. For the same compound, in data set [3], the MCC amounted to 294 µM.
For `CCCOc1nc(CC2(c3ccccc3)CO2)cc(=O)n1C` (stereo unspecified), in that order: more than 330 µM and 330 µM.
In the case of `Cn1c(C[C@]2(C)CCCO2)cc(=O)n(C)c1=O`, the EC50 in data set [1] amounted to 1.11 µM. Besides, the CC50 in data set [2] was 1380 µM. In addition, the MCC in data set [3] was more than 223 µM.
`Cn1c(CC2(c3ccccc3)CO2)cc(=O)n(C)c1=O` (stereo unspecified) registered a CC50 in data set [2] of 3.7 µM. Also, the MCC in data set [3] stood at 0.37 µM.
For `Cn1c([C@H]2O[C@@H]2c2ccccc2)cc(=O)n(C)c1=O`, the EC50 in data set [1] came out at 193 µM. Further, the CC50 in data set [2] was more than 380 µM. In addition, the MCC in data set [3] is 380 µM.
With `CCCCOc1nc(CC2(c3ccccc3)CCCO2)cc(=O)n1C` (stereo unspecified), the EC50 in data set [1] is 146 µM. Moreover, in data set [2], the CC50 worked out at 90 µM. In data set [3], the MCC was determined as 292 µM.
For `CCCOc1nc(CC2(C)CCCO2)cc(=O)n1C` (stereo unspecified), in that order: 187 µM, 860 µM and more than 376 µM.
